One block for each compound: values may come before it. Active and inactive are the calls of the source. The rule behind the calls is not given here.
Columns and labels:
[1] = target: T1, Endoplasmic reticulum aminopeptidase 1 (Homo sapiens, UniProt Q9NZ08); assay: Inhibition of human recombinant ERAP1 expressed in baculovirus infected Sf9 cells using L-leucine-7-amido-4-methyl coumarin as substrate after 5 to 10 mins by fluorescence assay
[2] = target: T2, Endoplasmic reticulum aminopeptidase 2 (Homo sapiens, UniProt Q6P179); assay: Inhibition of human recombinant ERAP2 expressed in baculovirus infected cabbage looper ovary Hi5 cells using L-arginyl-7-amido-4-methyl coumarin as substrate up to 100 uM after 5 to 10 mins by fluorescence assay; conditions: BTI-TN-5B1-4
T2 sequence (Q6P179 whole entry): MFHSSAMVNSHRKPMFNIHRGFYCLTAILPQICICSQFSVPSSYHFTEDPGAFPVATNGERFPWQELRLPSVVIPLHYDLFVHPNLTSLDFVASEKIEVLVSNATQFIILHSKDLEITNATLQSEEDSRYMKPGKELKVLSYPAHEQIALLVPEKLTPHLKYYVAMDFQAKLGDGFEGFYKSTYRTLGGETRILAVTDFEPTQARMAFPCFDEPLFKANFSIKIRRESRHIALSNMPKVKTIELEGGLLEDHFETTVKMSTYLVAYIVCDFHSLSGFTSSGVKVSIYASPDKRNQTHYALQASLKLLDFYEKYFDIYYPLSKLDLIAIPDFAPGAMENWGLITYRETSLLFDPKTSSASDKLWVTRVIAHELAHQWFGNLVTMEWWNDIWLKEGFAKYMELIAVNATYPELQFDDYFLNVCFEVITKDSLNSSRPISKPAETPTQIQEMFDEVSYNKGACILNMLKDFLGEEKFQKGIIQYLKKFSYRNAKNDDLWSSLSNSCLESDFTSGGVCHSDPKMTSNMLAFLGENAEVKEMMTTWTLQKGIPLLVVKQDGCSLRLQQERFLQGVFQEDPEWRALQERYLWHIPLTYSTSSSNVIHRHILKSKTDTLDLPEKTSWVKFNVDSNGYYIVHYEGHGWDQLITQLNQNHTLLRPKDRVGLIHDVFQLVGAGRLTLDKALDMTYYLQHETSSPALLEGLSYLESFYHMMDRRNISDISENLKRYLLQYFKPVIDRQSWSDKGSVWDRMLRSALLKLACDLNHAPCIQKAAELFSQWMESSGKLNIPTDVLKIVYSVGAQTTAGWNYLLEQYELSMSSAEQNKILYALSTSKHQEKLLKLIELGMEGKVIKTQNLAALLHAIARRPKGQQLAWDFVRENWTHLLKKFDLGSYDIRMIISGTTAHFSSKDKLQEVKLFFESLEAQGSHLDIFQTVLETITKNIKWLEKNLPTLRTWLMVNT
In short: (§1)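 Recombinant human enzymes made in baculovirus-infected Hi5 cells, kept in 10 mM HEPES pH 7, 100 mM NaCl, 10% glycerol. ERAP1 30 nM, ERAP2 6 nM or IRAP 6 nM with 50 μM substrate (L-AMC for ERAP1 and IRAP, R-AMC for ERAP2) and varied inhibitor. Fluorescence rise followed at ex 380/em 460; IC50 from fit of activity against inhibitor concentration.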

[3] = target: T1, Endoplasmic reticulum aminopeptidase 1; assay: Inhibition of human recombinant ERAP1 expressed in baculovirus infected […] using L-leucine-7-amido-4-methyl coumarin as substrate up to 100 uM after 5 to 10 mins by fluorescence assay; in short: as §1
[4] = target: T3, Leucyl-cystinyl aminopeptidase (Homo sapiens, UniProt Q9UIQ6); assay: Inhibition of human recombinant IRAP expressed in baculovirus infected cabbage looper ovary Hi5 cells using L-leucine-7-amido-4-methyl coumarin as substrate after 5 to 10 mins by fluorescence assay; design: species or system Female gonad, BTI-TN-5B1-4
T3 sequence (Q9UIQ6 whole entry): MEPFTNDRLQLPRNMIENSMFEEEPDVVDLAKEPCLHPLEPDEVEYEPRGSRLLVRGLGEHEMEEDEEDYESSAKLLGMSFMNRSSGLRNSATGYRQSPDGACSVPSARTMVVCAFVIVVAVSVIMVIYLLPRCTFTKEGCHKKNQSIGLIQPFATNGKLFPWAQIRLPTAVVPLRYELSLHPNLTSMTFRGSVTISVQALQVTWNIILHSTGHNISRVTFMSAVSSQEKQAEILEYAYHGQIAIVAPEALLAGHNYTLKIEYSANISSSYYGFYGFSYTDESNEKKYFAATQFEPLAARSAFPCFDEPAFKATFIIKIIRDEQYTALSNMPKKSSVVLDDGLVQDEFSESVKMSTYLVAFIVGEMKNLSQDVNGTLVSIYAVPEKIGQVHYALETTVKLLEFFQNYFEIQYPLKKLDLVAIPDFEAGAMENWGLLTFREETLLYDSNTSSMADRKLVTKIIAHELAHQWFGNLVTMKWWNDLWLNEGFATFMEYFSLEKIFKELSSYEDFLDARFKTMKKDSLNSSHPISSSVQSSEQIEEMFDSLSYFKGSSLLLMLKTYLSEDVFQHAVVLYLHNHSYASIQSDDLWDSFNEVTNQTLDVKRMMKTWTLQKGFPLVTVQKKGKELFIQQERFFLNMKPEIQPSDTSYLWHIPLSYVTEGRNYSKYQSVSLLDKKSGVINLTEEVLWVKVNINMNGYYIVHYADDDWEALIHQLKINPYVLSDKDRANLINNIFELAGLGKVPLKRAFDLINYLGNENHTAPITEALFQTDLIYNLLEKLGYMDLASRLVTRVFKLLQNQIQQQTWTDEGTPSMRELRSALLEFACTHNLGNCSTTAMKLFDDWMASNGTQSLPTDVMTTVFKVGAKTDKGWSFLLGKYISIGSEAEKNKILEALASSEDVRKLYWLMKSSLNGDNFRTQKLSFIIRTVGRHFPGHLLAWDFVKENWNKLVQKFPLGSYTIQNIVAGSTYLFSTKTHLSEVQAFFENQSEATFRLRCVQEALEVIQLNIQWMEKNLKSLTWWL

[5] = target: T2, Endoplasmic reticulum aminopeptidase 2; assay: Inhibition of human recombinant ERAP2 expressed in baculovirus infected cabbage looper ovary Hi5 cells using L-arginyl-7-amido-4-methyl coumarin as substrate after 5 to 10 mins by fluorescence assay; design: species or system Female gonad, BTI-TN-5B1-4
[6] = target: T3, Leucyl-cystinyl aminopeptidase; assay: Inhibition of human recombinant IRAP expressed in baculovirus infected cabbage looper ovary Hi5 cells using L-leucine-7-amido-4-methyl coumarin as substrate up to 100 uM after 5 to 10 mins by fluorescence assay; conditions: BTI-TN-5B1-4; in short: as §1
[7] = target: T4, Endoplasmic reticulum aminopeptidase 1 (Mus musculus) (UniProt Q9EQH2); assay: Inhibition of ERAP1 in mouse RAW264.7 cells assessed as reduction in interferon-gamma/LPS-induced phagocytosis after 24 hrs by fluorescent latex beads internalization assay; format: cell-based
T4 sequence (whole entry): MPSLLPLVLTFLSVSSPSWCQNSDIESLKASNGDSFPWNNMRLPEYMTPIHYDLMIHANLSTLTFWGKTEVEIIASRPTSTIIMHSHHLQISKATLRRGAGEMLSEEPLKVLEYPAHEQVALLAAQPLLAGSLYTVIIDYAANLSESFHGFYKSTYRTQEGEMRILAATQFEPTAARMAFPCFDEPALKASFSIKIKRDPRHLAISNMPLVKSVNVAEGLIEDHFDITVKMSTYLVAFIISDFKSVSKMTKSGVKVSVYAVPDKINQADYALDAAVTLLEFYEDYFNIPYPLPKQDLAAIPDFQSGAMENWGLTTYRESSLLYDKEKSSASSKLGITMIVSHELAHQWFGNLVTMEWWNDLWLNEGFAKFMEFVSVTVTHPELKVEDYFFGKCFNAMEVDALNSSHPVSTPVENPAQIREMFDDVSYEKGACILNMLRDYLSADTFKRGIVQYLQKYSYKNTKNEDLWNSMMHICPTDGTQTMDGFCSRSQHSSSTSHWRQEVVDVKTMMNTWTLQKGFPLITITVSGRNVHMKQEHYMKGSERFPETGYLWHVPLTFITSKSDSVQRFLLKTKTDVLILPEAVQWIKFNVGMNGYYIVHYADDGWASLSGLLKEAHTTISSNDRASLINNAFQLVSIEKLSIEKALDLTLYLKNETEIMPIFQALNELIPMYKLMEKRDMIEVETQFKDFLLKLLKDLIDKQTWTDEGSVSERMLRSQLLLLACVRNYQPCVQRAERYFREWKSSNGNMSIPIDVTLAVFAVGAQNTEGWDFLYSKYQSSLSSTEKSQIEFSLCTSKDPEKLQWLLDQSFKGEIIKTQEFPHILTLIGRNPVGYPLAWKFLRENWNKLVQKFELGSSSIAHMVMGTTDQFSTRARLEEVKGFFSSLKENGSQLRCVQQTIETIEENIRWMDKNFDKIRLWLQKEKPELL
In short: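 RAW264.7 cells in RPMI 1640/10% FBS, seeded 2×10^4/well for 24 h. Activated with IFN-γ (100 IU/mL) plus LPS (1 μg/mL) with or without inhibitor at various concentrations. FITC-IgG latex beads given in 1% FBS medium for 24 h at 37 °C. Uptake read as fluorescence (ex 485/em 535) after PBS washes; ED50 from curve fit.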

T1 sequence (Q9NZ08 whole entry): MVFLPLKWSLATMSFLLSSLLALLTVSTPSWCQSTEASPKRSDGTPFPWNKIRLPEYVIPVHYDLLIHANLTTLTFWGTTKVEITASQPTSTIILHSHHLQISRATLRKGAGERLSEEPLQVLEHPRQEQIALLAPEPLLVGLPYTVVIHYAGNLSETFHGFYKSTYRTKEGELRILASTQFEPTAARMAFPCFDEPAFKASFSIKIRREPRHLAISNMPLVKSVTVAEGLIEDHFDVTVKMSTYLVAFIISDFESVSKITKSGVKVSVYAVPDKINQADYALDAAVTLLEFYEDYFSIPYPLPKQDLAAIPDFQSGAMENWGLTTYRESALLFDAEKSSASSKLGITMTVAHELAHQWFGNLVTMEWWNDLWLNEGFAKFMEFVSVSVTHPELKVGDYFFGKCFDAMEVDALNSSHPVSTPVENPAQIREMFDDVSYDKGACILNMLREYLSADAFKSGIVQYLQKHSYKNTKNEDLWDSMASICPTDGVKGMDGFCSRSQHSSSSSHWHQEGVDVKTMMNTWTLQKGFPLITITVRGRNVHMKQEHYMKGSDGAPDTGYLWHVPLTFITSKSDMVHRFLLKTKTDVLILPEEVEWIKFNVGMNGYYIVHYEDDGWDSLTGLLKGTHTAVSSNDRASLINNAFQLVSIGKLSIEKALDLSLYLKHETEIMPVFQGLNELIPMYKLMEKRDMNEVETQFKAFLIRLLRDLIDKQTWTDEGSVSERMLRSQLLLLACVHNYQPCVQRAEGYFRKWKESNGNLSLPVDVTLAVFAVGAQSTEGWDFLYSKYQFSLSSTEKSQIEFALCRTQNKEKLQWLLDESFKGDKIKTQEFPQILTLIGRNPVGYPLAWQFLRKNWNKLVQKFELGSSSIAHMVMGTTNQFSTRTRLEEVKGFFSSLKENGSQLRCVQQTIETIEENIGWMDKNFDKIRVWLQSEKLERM

- IC50 [1]: > 100 µM
SMILES: CCCC[C@H](N)C(=O)Nc1ccc(C(=O)N[C@H](C(=O)OCc2ccccc2)C(C)C)cc1N

- inhibition [2]: inactive
- inhibition [3]: inactive
SMILES: COC(=O)c1ccc(N)c(NC(=O)[C@@H](N)CCc2ccc(OCc3ccccc3)cc2)c1

- inhibition [3]: inactive
- IC50 [5]: > 100 µM
SMILES: CC(C)[C@H](NC(=O)c1ccc(NC(=O)[C@@H](N)CCc2ccccc2)c(N)c1)C(=O)O

- IC50 [1]: > 100 µM
- IC50 [5]: > 100 µM
SMILES: COC(=O)[C@H](CCCCN)NC(=O)c1ccc(NC(=O)[C@@H](N)Cc2ccc(O)cc2)c(N)c1

- inhibition [3]: inactive
SMILES: COC(=O)[C@H](Cc1ccc(O)cc1)NC(=O)c1ccc(NC(=O)[C@@H](N)Cc2ccc(OCc3ccccc3)cc2)c(N)c1

- IC50 [5]: 40 µM
SMILES: Nc1ccc(C(=O)N[C@@H](Cc2c[nH]c3ccccc23)C(=O)O)cc1NC(=O)[C@@H](N)Cc1ccc(O)cc1

- IC50 [1]: > 100 µM
SMILES: CCCC[C@H](N)C(=O)Nc1cc(C(=O)N[C@@H](Cc2ccc(O)cc2)C(=O)OC)ccc1N

- inhibition [2]: inactive
- inhibition [3]: inactive
SMILES: COC(=O)c1ccc(N)c(NC(=O)[C@@H](N)Cc2ccc(OCc3ccccc3)cc2)c1

- inhibition [3]: inactive
SMILES: NCCCC[C@H](NC(=O)c1ccc(N)c(NC(=O)[C@@H](N)Cc2ccc(O)cc2)c1)C(=O)O

- IC50 [1]: > 100 µM
SMILES: Nc1ccc(C(=O)N[C@@H](Cc2c[nH]c3ccccc23)C(=O)O)cc1N

- IC50 [1]: 110 µM
SMILES: COC(=O)[C@H](Cc1ccc(O)cc1)NC(=O)c1ccc(N)c(NC(=O)[C@@H](N)Cc2ccc(O)cc2)c1

- inhibition [2]: inactive
- inhibition [3]: inactive
SMILES: Nc1ccc(C(=O)O)cc1NC(=O)[C@@H](N)Cc1ccc(OCc2ccccc2)cc1

- IC50 [1]: > 100 µM
- IC50 [5]: > 100 µM
SMILES: Nc1ccc(C(=O)N[C@@H](Cc2c[nH]c3ccccc23)C(=O)OCc2ccccc2)cc1NC(=O)[C@@H](N)CCc1ccc(OCc2ccccc2)cc1

- ED50 [7]: 3 µM
- inhibition [7]: Dose-dependent effect
SMILES: COC(=O)[C@H](Cc1ccc(O)cc1)NC(=O)c1ccc(N)c(NC(=O)[C@@H](N)CCCNC(=N)N)c1

- inhibition [3]: inactive
SMILES: NCCCC[C@H](NC(=O)c1ccc(N)c(NC(=O)[C@@H](N)Cc2ccccc2)c1)C(=O)O

- ED50 [7]: 0.97 µM
- inhibition [7]: Dose-dependent effect
SMILES: COC(=O)[C@H](CCCCN)NC(=O)c1ccc(N)c(NC(=O)[C@@H](N)CCc2ccccc2)c1

- inhibition [3]: inactive
- IC50 [5]: > 100 µM
SMILES: CC(C)[C@H](NC(=O)c1ccc(NC(=O)[C@@H](N)CCc2ccccc2)c(N)c1)C(=O)OCc1ccccc1

- inhibition [2]: inactive
- inhibition [3]: inactive
SMILES: COC(=O)[C@H](CCCCN)NC(=O)c1ccc(NC(=O)[C@@H](N)CCc2ccccc2)c(N)c1

- inhibition [3]: inactive
SMILES: Nc1cc(C(=O)N[C@@H](Cc2c[nH]c3ccccc23)C(=O)OCc2ccccc2)ccc1NC(=O)[C@@H](N)CCc1ccc(OCc2ccccc2)cc1

- inhibition [3]: inactive
SMILES: CC(C)[C@H](NC(=O)c1ccc(N)c(NC(=O)[C@@H](N)Cc2ccc(O)cc2)c1)C(=O)OCc1ccccc1

- inhibition [3]: inactive
- IC50 [5]: > 100 µM
SMILES: Nc1ccc(C(=O)N[C@@H](Cc2c[nH]c3ccccc23)C(=O)OCc2ccccc2)cc1N

- IC50 [1]: > 100 µM
SMILES: COC(=O)[C@H](CCCCN)NC(=O)c1ccc(N)c(NC(=O)[C@@H](N)CCc2ccc(OCc3ccccc3)cc2)c1

- inhibition [6]: inactive
- inhibition [2]: inactive
- inhibition [3]: inactive
SMILES: COC(=O)[C@H](CCCCN)NC(=O)c1ccc(N)c(NC(=O)[C@@H](N)COCc2ccccc2)c1

- ED50 [7]: inactive
- IC50 [1]: > 100 µM
- IC50 [5]: > 100 µM
SMILES: CCCC[C@H](N)C(=O)Nc1cc(C(=O)N[C@H](C(=O)OCc2ccccc2)C(C)C)ccc1N

- inhibition [6]: inactive
- inhibition [2]: inactive
- inhibition [3]: inactive
SMILES: COC(=O)[C@H](CCCN)NC(=O)c1ccc(N)c(NC(=O)[C@@H](N)CCc2ccccc2)c1

- IC50 [1]: > 100 µM
SMILES: COC(=O)[C@H](CCCCN)NC(=O)c1ccc(N)c(NC(=O)[C@@H](N)CCc2ccc(O)cc2)c1

- IC50 [5]: > 100 µM
SMILES: Nc1ccc(C(=O)N[C@@H](Cc2c[nH]c3ccccc23)C(=O)O)cc1NC(=O)[C@@H](N)CCc1ccc(O)cc1

- inhibition [2]: inactive
- inhibition [3]: inactive
SMILES: COC(=O)c1ccc(NC(=O)[C@@H](N)Cc2ccc(OCc3ccccc3)cc2)c(N)c1

The remaining lines, values behind:

SMILES: COC(=O)c1ccc(N)c(NC(=O)[C@@H](N)CCc2ccc(O)cc2)c1
- inhibition [2]: inactive
- IC50 [1]: > 100 µM

SMILES: CCCC[C@H](N)C(=O)Nc1cc(C(=O)N[C@@H](CCCCN)C(=O)OC)ccc1N
- IC50 [4]: > 100 µM

SMILES: CC(C)C[C@H](N)C(=O)Nc1cc(C(=O)O)ccc1N
- inhibition [6]: inactive
- inhibition [2]: inactive
- inhibition [3]: inactive

SMILES: COC(=O)c1ccc(NC(=O)[C@@H](N)Cc2ccc(O)cc2)c(N)c1
- inhibition [3]: inactive

SMILES: COC(=O)c1ccc(N)c(NC(=O)[C@@H](N)CC(C)C)c1
- inhibition [6]: inactive
- inhibition [2]: inactive
- inhibition [3]: inactive

SMILES: CCCC[C@H](N)C(=O)Nc1ccc(C(=O)OC)cc1N
- inhibition [3]: inactive

SMILES: COC(=O)[C@H](CCCCN)NC(=O)c1ccc(N)c(NC(=O)[C@@H](N)CCCNC(=N)N)c1
- inhibition [6]: inactive

SMILES: COC(=O)c1ccc(NC(=O)[C@@H](N)CCc2ccccc2)c(N)c1
- IC50 [1]: > 100 µM

SMILES: CC(C)[C@H](NC(=O)c1ccc(N)c(NC(=O)[C@@H](N)CCCNC(=N)N)c1)C(=O)O
- inhibition [3]: inactive

SMILES: COC(=O)[C@H](CCCCN)NC(=O)c1ccc(N)c(NC(=O)[C@@H](N)CC(C)C)c1
- inhibition [6]: inactive
- inhibition [3]: inactive

SMILES: COC(=O)c1ccc(NC(=O)[C@@H](N)CCCNC(=N)N)c(N)c1
- inhibition [3]: inactive

SMILES: N=C(N)NCCC[C@H](N)C(=O)Nc1cc(C(=O)O)ccc1N
- inhibition [3]: inactive
- IC50 [5]: > 100 µM

SMILES: COC(=O)c1ccc(N)c(NC(=O)[C@@H](N)Cc2ccc(O)cc2)c1
- inhibition [3]: inactive
- IC50 [5]: > 100 µM

SMILES: COC(=O)c1ccc(NC(=O)[C@@H](N)CC(C)C)c(N)c1
- inhibition [6]: inactive
- inhibition [3]: inactive
- IC50 [5]: > 100 µM

SMILES: COC(=O)[C@H](CCCCN)NC(=O)c1ccc(N)c(N)c1
- inhibition [2]: inactive
- IC50 [1]: > 100 µM

SMILES: Nc1ccc(C(=O)O)cc1NC(=O)[C@@H](N)Cc1ccc(O)cc1
- IC50 [1]: > 100 µM

SMILES: COC(=O)c1ccc(N)c(NC(=O)[C@@H](N)CCCNC(=N)N)c1
- inhibition [3]: inactive

SMILES: COC(=O)[C@@H](NC(=O)c1ccc(N)c(NC(=O)[C@@H](N)Cc2ccc(O)cc2)c1)[C@@H](C)O
- IC50 [1]: > 100 µM

SMILES: COC(=O)[C@H](CCCNC(=N)N)NC(=O)c1ccc(N)c(N)c1
- inhibition [2]: inactive

SMILES: CCCC[C@H](N)C(=O)Nc1ccc(C(=O)N[C@@H](CCCCN)C(=O)OC)cc1N
- inhibition [3]: inactive

SMILES: CC(C)[C@H](NC(=O)c1ccc(N)c(NC(=O)[C@@H](N)Cc2ccc(O)cc2)c1)C(=O)O
- inhibition [3]: inactive
- IC50 [5]: > 100 µM

SMILES: COC(=O)[C@H](CCCCN)NC(=O)c1ccc(NC(=O)[C@@H](N)CCCNC(=N)N)c(N)c1
- inhibition [3]: inactive

SMILES: CCCC[C@H](N)C(=O)Nc1ccc(C(=O)N[C@H](C(=O)O)C(C)C)cc1N
- inhibition [3]: inactive
- IC50 [4]: 3.9 µM

SMILES: COC(=O)[C@H](Cc1ccc(O)cc1)NC(=O)c1ccc(N)c(N)c1
- inhibition [2]: inactive
- inhibition [3]: inactive

SMILES: CCCC[C@H](N)C(=O)Nc1cc(C(=O)OC)ccc1N
- IC50 [1]: > 100 µM
